Experimental findings from ChEMBL document CHEMBL3392956, “Evaluation of synthetic naphthalene derivatives as novel chemical chaperones that mimic 4-phenylbutyric acid” (Bioorg Med Chem Lett, 2015) are described below.

Calls of active or inactive are those of the source. No cut-off for these calls is given here.

The nature of series [1]: Chemical chaperone activity assessed as suppression of alpha-lactalbumin-bovine serum albumin aggregation at 0.3 mM by turbidity assay. In kind it is physicochemical. The settings on record: 300 µM. The procedure, abridged: (§1)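 Reduced alpha-lactalbumin (r-LA) was made by incubating LA with 5 mM dithiothreitol and 2.5 mM EDTA for 30 min at 25 °C. Aggregation was started at 37 °C by adding denatured bovine serum albumin, with DMSO vehicle or compound present. Turbidity was read as optical density at 488 nm and expressed relative to the matching controls. Values are means ± SE of four independent experiments.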

The next series relates to SH-SY5Y. Description: Protection against ER stress-induced human SH-SY5Y cell damage assessed as cell viability at 0.1 mM after 48 hrs by crystal violet assay. In kind it is functional, cell-based. The procedure, abridged:
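Human neuroblastoma SH-SY5Y cells stably expressing Pael-R–FLAG were incubated with or without compound at 0.1, 0.5 or 1.0 mM for 48 h. Viability was determined by crystal violet assay. Values are means ± SE of three independent experiments.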

Series [2] is described as follows: Chemical chaperone activity assessed as suppression of alpha-lactalbumin-bovine serum albumin aggregation at 3 mM by turbidity assay. In kind it is physicochemical. The settings on record: 3000 µM. The procedure, abridged: as §1

On to `COc1ccc(CCC(=O)O)c2ccccc12`, for which, in series [1], the outcome was Active. Besides, the result with SH-SY5Y was Active.
Consider `COc1ccc2ccccc2c1CCCCC(=O)O`, for which the result in series [1] was Active. Besides, in the series on SH-SY5Y, the result was Active.
In the case of `COc1ccc2cc(CCC(=O)O)ccc2c1`, the result in series [1] was Active. The outcome with SH-SY5Y was Active.
For `COc1ccc(/C=C/C(=O)O)c2ccccc12`, in series [1], the outcome was Active. Besides, the result with SH-SY5Y was Active.
On to `COc1ccc2ccccc2c1CCC(=O)O`, for which, in series [1], the outcome was Active. Moreover, in the series on SH-SY5Y, the result was Active.
Take `COc1ccc2ccccc2c1/C=C/C(=O)O`: in series [1], the result was Active. Besides, in the series on SH-SY5Y, the outcome was Active.
Regarding `COc1ccc2ccccc2c1CC/C=C/C(=O)O`, in series [1], the result was Active. In addition, the outcome in the series on SH-SY5Y was Active.
Consider `O=C(O)CCCc1ccccc1`, for which the outcome in series [2] was Active. In addition, the result in the series on SH-SY5Y was Active.
Regarding `COc1ccc(CCCCC(=O)O)c2ccccc12`, the outcome in series [1] was Active. For the same compound, in the series on SH-SY5Y, the result was Active.
Consider `COc1ccc2cc(CCCCC(=O)O)ccc2c1`, for which the outcome in series [1] was Active. In addition, the outcome in the series with SH-SY5Y was Active.
In the case of `COc1ccc2cc(/C=C/C(=O)O)ccc2c1`, in series [1], the outcome was Active. For the same compound, the outcome with SH-SY5Y was Active.
For `COc1ccc2cc(CC/C=C/C(=O)O)ccc2c1`, the outcome in series [1] was Active. For the same compound, the outcome in the series on SH-SY5Y was Active.
